According to ChEMBL document CHEMBL1208769, “Anti-T. cruzi activities and QSAR studies of 3-arylquinoxaline-2-carbonitrile di-N-oxides” (Bioorg Med Chem Lett, 2010):

How the values were obtained:
Trypanosoma cruzi [1] = experiment: Antitrypanosomal activity against Trypanosoma cruzi Tulahuen 2 epimastigotes assessed as inhibition of parasite growth at 25 uM relative to control; type: functional; details: read-out: GI
Procedure, shortened: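 Epimastigotes of T. cruzi Tulahuen 2 strain exposed to compound at 25 µM. Growth inhibition is given as percentage relative to untreated parasites. Values are means of three separate experiments, SD under 10%.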

Trypanosoma cruzi [2] = experiment: Antitrypanosomal activity against Trypanosoma cruzi Tulahuen 2 epimastigotes; type: functional, organism-based
[3] = Octanol-water partition coefficient of the compound; type: physicochemical

| IC50 (Trypanosoma cruzi [2]) [µM] | logP [3] | Compound | inhibition of growth at 25 µM (Trypanosoma cruzi [1]) [%] |
| --- | --- | --- | --- |
| 9.9 | 2.45 | N#Cc1c(-c2ccc(OC(F)(F)F)cc2)[n+]([O-])c2cc(F)c(F)cc2[n+]1[O-] | 74.4 |
| 19.3 | 1.58 | COc1ccc2c(c1)[n+]([O-])c(C#N)c(-c1ccccc1)[n+]2[O-] | 111 |
| 7.8 | 2.27 | N#Cc1c(-c2cccs2)[n+]([O-])c2ccc(C(F)(F)F)cc2[n+]1[O-] | 100 |
| 6.5 | 1.91 | COc1ccccc1N1CCN(c2c(C#N)[n+]([O-])c3cc(Cl)ccc3[n+]2[O-])CC1 | 100 |
| 12.1 | 2.09 | COc1ccc(-c2c(C#N)[n+]([O-])c3cc(F)c(F)cc3[n+]2[O-])cc1 | 91.6 |
| 18.9 | 1.82 | COc1ccc2c(c1)[n+]([O-])c(C#N)c(-c1ccc(C)cc1)[n+]2[O-] | 112 |
| 14.5 | 1.94 | N#Cc1c(-c2ccc(OC(F)(F)F)cc2)[n+]([O-])c2ccccc2[n+]1[O-] | 100 |
| 18.1 | 0.845 | Cc1ccc2c(c1)[n+]([O-])c(C#N)c(-c1ccco1)[n+]2[O-] | 68.5 |
| 19.3 | 1.58 | COc1ccc(-c2c(C#N)[n+]([O-])c3ccccc3[n+]2[O-])cc1 | 110 |
| 13 | 1.75 | N#Cc1c(-c2cccs2)[n+]([O-])c2ccc(F)cc2[n+]1[O-] | 100 |
| 14.4 | 2.62 | N#Cc1c(-c2ccc(F)cc2)[n+]([O-])c2ccc(F)cc2[n+]1[O-] | 63.8 |
| 17.4 | 2.6 | Cc1ccc(-c2c(C#N)[n+]([O-])c3cc(Cl)ccc3[n+]2[O-])cc1 | 104 |
| 15.3 | 2.87 | N#Cc1c(-c2ccc(Cl)cc2)[n+]([O-])c2ccc(Cl)cc2[n+]1[O-] | 97.5 |
| 8.3 | 2.45 | N#Cc1c(-c2ccc(OC(F)(F)F)cc2)[n+]([O-])c2ccc(Cl)cc2[n+]1[O-] | 89.1 |
| 15.1 | 2.72 | N#Cc1c(-c2ccccc2)[n+]([O-])c2ccc(C(F)(F)F)cc2[n+]1[O-] | 100 |
| 15.2 | 2.23 | N#Cc1c(-c2ccc(F)cc2)[n+]([O-])c2ccccc2[n+]1[O-] | 82.8 |
| 13.1 | 2.33 | N#Cc1c(-c2ccc(OC(F)(F)F)cc2)[n+]([O-])c2ccc(F)cc2[n+]1[O-] | 80.2 |
| 9.2 | 3.22 | N#Cc1c(-c2ccc(Cl)cc2)[n+]([O-])c2ccc(C(F)(F)F)cc2[n+]1[O-] | 100 |
| 18.1 | 2.35 | N#Cc1c(-c2ccc(Cl)cc2)[n+]([O-])c2ccccc2[n+]1[O-] | 97.1 |
| 25 | 0.582 | N#Cc1c(-c2ccco2)[n+]([O-])c2ccccc2[n+]1[O-] | 46.3 |

| IC50 (Trypanosoma cruzi [2]) [µM] | logP [3] | Compound | inhibition of growth at 25 µM (Trypanosoma cruzi [1]) [%] |
| --- | --- | --- | --- |
| 14.3 | 1.97 | COc1ccc(-c2c(C#N)[n+]([O-])c3cc(F)ccc3[n+]2[O-])cc1 | 92.2 |
| 16.4 | 2.72 | Cc1cc2c(cc1C)[n+]([O-])c(-c1ccc(F)cc1)c(C#N)[n+]2[O-] | 92.5 |
| 18.1 | 2.35 | N#Cc1c(-c2ccccc2)[n+]([O-])c2ccc(Cl)cc2[n+]1[O-] | 97.8 |
| 14.3 | 2.09 | COc1ccc2c(c1)[n+]([O-])c(C#N)c(-c1ccc(Cl)cc1)[n+]2[O-] | 111 |
| 17.4 | 2.48 | Cc1ccc(-c2c(C#N)[n+]([O-])c3cc(F)ccc3[n+]2[O-])cc1 | 87.3 |
| 10.4 | 2.15 | N#Cc1c(-c2cccs2)[n+]([O-])c2cc(F)c(F)cc2[n+]1[O-] | 82.9 |
| 14.8 | 1.62 | Cc1ccc2c(c1)[n+]([O-])c(C#N)c(-c1cccs1)[n+]2[O-] | 74.3 |
| 36.6 | 2.74 | N#Cc1c(-c2ccc(F)cc2)[n+]([O-])c2cc(F)c(F)cc2[n+]1[O-] | 29.4 |
| 15.3 | 2.62 | N#Cc1c(-c2ccccc2)[n+]([O-])c2cc(F)c(F)cc2[n+]1[O-] | 81.1 |
| 8.2 | 1.69 | COc1ccc2c(c1)[n+]([O-])c(C#N)c(-c1ccc(OC(F)(F)F)cc1)[n+]2[O-] | 100 |
| 12.5 | 1.5 | N#Cc1c(-c2ccco2)[n+]([O-])c2ccc(C(F)(F)F)cc2[n+]1[O-] | 100 |
| > 25 | 0.354 | COc1ccc2c(c1)[n+]([O-])c(C#N)c(-c1ccco1)[n+]2[O-] | 33.4 |
| 29 | 2.33 | COc1ccc(-c2c(C#N)[n+]([O-])c3cc(Cl)c(Cl)cc3[n+]2[O-])cc1 | 42.7 |
| 66.6 | 1.84 | N#Cc1c(-c2ccccc2)[n+]([O-])c2ccccc2[n+]1[O-] | 36.9 |
| 23.7 | 2.09 | Cc1ccc2c(c1)[n+]([O-])c(C#N)c(-c1ccccc1)[n+]2[O-] | 88.1 |
| 7.1 | 1.89 | N#Cc1c(-c2cccs2)[n+]([O-])c2ccc(Cl)cc2[n+]1[O-] | 100 |
| 13.8 | 3.1 | N#Cc1c(-c2ccc(Cl)cc2)[n+]([O-])c2cc(Cl)c(Cl)cc2[n+]1[O-] | 89.8 |
| 12.7 | 1.35 | N#Cc1c(-c2cccs2)[n+]([O-])c2ccccc2[n+]1[O-] | 100 |
| 18.9 | 1.82 | COc1ccc(-c2c(C#N)[n+]([O-])c3cc(C)ccc3[n+]2[O-])cc1 | 94.6 |
| 20.1 | 1.1 | Cc1cc2c(cc1C)[n+]([O-])c(-c1ccco1)c(C#N)[n+]2[O-] | 64.7 |

| IC50 (Trypanosoma cruzi [2]) [µM] | logP [3] | Compound | inhibition of growth at 25 µM (Trypanosoma cruzi [1]) [%] |
| --- | --- | --- | --- |
| 13.1 | 1.64 | N#Cc1c(-c2ccco2)[n+]([O-])c2cc(Cl)c(Cl)cc2[n+]1[O-] | 67 |
| 16.7 | 1.87 | Cc1cc2c(cc1C)[n+]([O-])c(-c1cccs1)c(C#N)[n+]2[O-] | 84.8 |
| 13.1 | 1.38 | N#Cc1c(-c2ccco2)[n+]([O-])c2cc(F)c(F)cc2[n+]1[O-] | 70.7 |
| 14.6 | 2.87 | Cc1ccc(-c2c(C#N)[n+]([O-])c3cc(F)c(F)cc3[n+]2[O-])cc1 | 86.2 |
| 21.2 | 2.57 | Cc1ccc(-c2c(C#N)[n+]([O-])c3cc(C)c(C)cc3[n+]2[O-])cc1 | 98.2 |
| 17.4 | 2.6 | Cc1ccc2c(c1)[n+]([O-])c(C#N)c(-c1ccc(Cl)cc1)[n+]2[O-] | 88.4 |
| 10.7 | 2.45 | COc1ccc(-c2c(C#N)[n+]([O-])c3cc(C(F)(F)F)ccc3[n+]2[O-])cc1 | 114 |
| 18.3 | 2.06 | COc1ccc(-c2c(C#N)[n+]([O-])c3cc(C)c(C)cc3[n+]2[O-])cc1 | 100 |
| 14.6 | 3.1 | Cc1ccc(-c2c(C#N)[n+]([O-])c3cc(Cl)c(Cl)cc3[n+]2[O-])cc1 | 95.6 |
| 15.3 | 2.87 | N#Cc1c(-c2ccccc2)[n+]([O-])c2cc(Cl)c(Cl)cc2[n+]1[O-] | 90 |
| 9.2 | 2.79 | N#Cc1c(-c2ccc(OC(F)(F)F)cc2)[n+]([O-])c2ccc(C(F)(F)F)cc2[n+]1[O-] | 100 |
| 15.4 | 2.23 | N#Cc1c(-c2ccccc2)[n+]([O-])c2ccc(F)cc2[n+]1[O-] | 89.4 |
| 7.2 | 2.68 | N#Cc1c(-c2ccc(OC(F)(F)F)cc2)[n+]([O-])c2cc(Cl)c(Cl)cc2[n+]1[O-] | 82 |
| 14.3 | 2.09 | COc1ccc(-c2c(C#N)[n+]([O-])c3cc(Cl)ccc3[n+]2[O-])cc1 | 110 |
| 18.9 | 1.11 | N#Cc1c(-c2ccco2)[n+]([O-])c2ccc(Cl)cc2[n+]1[O-] | 64.5 |
| 6.7 | 2.99 | N#Cc1c(N2CCN(c3cccc(C(F)(F)F)c3)CC2)[n+]([O-])c2ccc(Cl)cc2[n+]1[O-] | 94 |
| 23.7 | 2.09 | Cc1ccc(-c2c(C#N)[n+]([O-])c3ccccc3[n+]2[O-])cc1 | 104 |
| 14.9 | 0.983 | N#Cc1c(-c2ccco2)[n+]([O-])c2ccc(F)cc2[n+]1[O-] | 83.4 |
| 13.4 | 2.74 | N#Cc1c(-c2ccc(Cl)cc2)[n+]([O-])c2ccc(F)cc2[n+]1[O-] | 85.4 |
| 10.4 | 2.41 | N#Cc1c(-c2cccs2)[n+]([O-])c2cc(Cl)c(Cl)cc2[n+]1[O-] | 78.5 |

| Compound | IC50 (Trypanosoma cruzi [2]) [µM] | logP [3] | inhibition of growth at 25 µM (Trypanosoma cruzi [1]) [%] |
| --- | --- | --- | --- |
| N#Cc1c(NC(=O)c2cccs2)[n+]([O-])c2cc(F)c(F)cc2[n+]1[O-] | 10.8 | 1.62 | 92.4 |
| CC1CS(=O)(=O)CCN1/N=C/c1ccc([N+](=O)[O-])o1 (stereo not given) [NIFURTIMOX] | – | -0.746 | 100 |
